Measured values as given in ChEMBL document CHEMBL1275477, “Discovery and characterization of QPT-1, the progenitor of a new class of bacterial topoisomerase inhibitors” (Antimicrob Agents Chemother, 2008).
≈ marks a conversion by molar mass, not a printed value.

Tests used:
Type in all cases: functional
[1] = tested on: Staphylococcus epidermidis; assay: Antibacterial activity against methicillin and ciprofloxacin-resistant Staphylococcus epidermidis UC12084 by broth microdilution method
Outline: (§1)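 Broth microdilution MIC following National Committee for Clinical Laboratory Standards methods. Plasmid-borne GyrB in transformed S. aureus strains was overexpressed by adding 100 ng/ml doxycycline.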

[2] = tested on: Enterococcus faecium; assay: Antibacterial activity against Enterococcus faecium UC12712 by broth microdilution method; outline: as §1
[3] = tested on: Staphylococcus aureus; assay: Antibacterial activity against methicillin and ciprofloxacin-resistant Staphylococcus aureus UC12673 by broth microdilution method; outline: as §1
[4] = tested on: Staphylococcus aureus; assay: Antibacterial activity against ciprofloxacin-resistant Staphylococcus aureus by broth microdilution method; outline: as §1
[5] = tested on: Staphylococcus aureus; assay: Antibacterial activity against Staphylococcus aureus UC9218 by broth microdilution method in presence of 25% serum; outline: as §1
[6] = tested on: Streptococcus pyogenes; assay: Antibacterial activity against Streptococcus pyogenes UC152 by broth microdilution method; outline: as §1
[7] = tested on: Enterococcus faecalis; assay: Antibacterial activity against Enterococcus faecalis UC9217 by broth microdilution method; outline: as §1
[8] = tested on: Streptococcus pneumoniae; assay: Antibacterial activity against Streptococcus pneumoniae UC9912 by broth microdilution method; outline: as §1
[9] = tested on: Moraxella catarrhalis; assay: Antibacterial activity against Moraxella catarrhalis UC3067 by broth microdilution method; outline: as §1
[10] = tested on: Klebsiella pneumoniae; assay: Antibacterial activity against Klebsiella pneumoniae UC12081 by broth microdilution method; outline: as §1
[11] = tested on: Staphylococcus aureus; assay: Antibacterial activity against methicillin-susceptible Staphylococcus aureus by broth microdilution method; outline: as §1
[12] = tested on: Haemophilus influenzae; assay: Antibacterial activity against Haemophilus influenzae UC30063 by broth microdilution method; outline: as §1
[13] = tested on: Pseudomonas aeruginosa; assay: Antibacterial activity against Pseudomonas aeruginosa UC6676 by broth microdilution method; outline: as §1
[14] = tested on: Staphylococcus aureus; assay: Antibacterial activity against methicillin-resistant Staphylococcus aureus UC9213 by broth microdilution method; outline: as §1
[15] = tested on: Streptococcus pneumoniae; assay: Antibacterial activity against ciprofloxacin-resistant Streptococcus pneumoniae by broth microdilution method; outline: as §1
[16] = tested on: Escherichia coli; assay: Antibacterial activity against Escherichia coli UC6674 by broth microdilution method; outline: as §1
[17] = tested on: Staphylococcus aureus; assay: Antibacterial activity against Staphylococcus aureus UC9218 by broth microdilution method in presence of 50% serum; outline: as §1
[18] = tested on: Streptococcus pneumoniae; assay: Antibacterial activity against Streptococcus pneumoniae by broth microdilution method; outline: as §1
[19] = tested on: Staphylococcus aureus; assay: Antibacterial activity against methicillin-susceptible Staphylococcus aureus UC9218 by broth microdilution method; outline: as §1
[20] = tested on: Staphylococcus aureus; assay: Antibacterial activity against methicillin-resistant Staphylococcus aureus by broth microdilution method; outline: as §1
[21] = tested on: Streptococcus pneumoniae; assay: Antibacterial activity against Streptococcus pneumoniae UC15142 by broth microdilution method; outline: as §1

SMILES	MIC [1]	MIC [2]	MIC [3]	MIC50 [4]	MIC90 [4]	MIC [5]	MIC [6]	MIC [7]	MIC [8]	MIC [9]	MIC [10]	MIC50 [11]	MIC90 [11]	MIC [12]	MIC [13]	MIC [14]	MIC50 [15]	MIC90 [15]	MIC [16]	MIC [17]	other results
C[C@H]1CN2c3ccc([N+](=O)[O-])cc3CC3(C(=O)NC(=O)NC3=O)[C@@H]2[C@@H](C)O1	> 64 µg/mL	> 64 µg/mL	> 64 µg/mL	64 µg/mL (≈ 171 µM)	> 64 µg/mL	128 µg/mL	> 64 µg/mL	> 128 µg/mL	> 128 µg/mL	> 64 µg/mL	> 64 µg/mL	> 64 µg/mL	> 64 µg/mL	> 128 µg/mL	> 64 µg/mL	> 64 µg/mL	> 64 µg/mL	> 64 µg/mL	> 128 µg/mL	> 128 µg/mL	MIC [4]: 64 µg/mL (≈ 171 µM); MIC [11]: > 64 µg/mL; MIC [15]: > 64 µg/mL; MIC [18]: > 64 µg/mL; MIC50 [18]: > 64 µg/mL; MIC90 [18]: > 64 µg/mL; MIC [19]: 128 µg/mL (≈ 342 µM); MIC [20]: > 64 µg/mL; MIC50 [20]: > 64 µg/mL; MIC90 [20]: > 64 µg/mL; MIC [21]: > 128 µg/mL
C[C@@H]1CN2c3ccc([N+](=O)[O-])cc3CC3(C(=O)NC(=O)NC3=O)[C@H]2[C@H](C)O1	0.5 µg/mL (≈ 1.34 µM)	4 µg/mL (≈ 10.7 µM)	0.5 µg/mL (≈ 1.34 µM)	0.5 µg/mL (≈ 1.34 µM)	0.5 µg/mL (≈ 1.34 µM)	0.5 µg/mL	1 µg/mL (≈ 2.67 µM)	2 µg/mL (≈ 5.34 µM)	2 µg/mL (≈ 5.34 µM)	1 µg/mL (≈ 2.67 µM)	> 64 µg/mL	0.5 µg/mL (≈ 1.34 µM)	0.5 µg/mL (≈ 1.34 µM)	0.125 µg/mL (≈ 0.334 µM)	> 64 µg/mL	0.5 µg/mL (≈ 1.34 µM)	2 µg/mL (≈ 5.34 µM)	4 µg/mL (≈ 10.7 µM)	2 µg/mL (≈ 5.34 µM)	1 µg/mL	MIC50 [18]: 2 µg/mL (≈ 5.34 µM); MIC90 [18]: 4 µg/mL (≈ 10.7 µM); MIC [19]: 0.25 µg/mL (≈ 0.668 µM); MIC50 [20]: 0.5 µg/mL (≈ 1.34 µM); MIC90 [20]: 0.5 µg/mL (≈ 1.34 µM); MIC [21]: 2 µg/mL (≈ 5.34 µM)
